Square brackets hold non-standard residues; d marks the D form. Peptide text beside a SMILES is read from it. 2Nal = N[C@@H](Cc1ccc2ccccc2c1)C(=O)O
Columns and labels:
[1] = biological target: iCP-PA28-activated complex (Homo sapiens, UniProt P28062); assay: LC-MS hydrolysis of dialanine substrates by iCP-PA28-activated complex; type: biochemical; settings: 25 µM substrate, iCP + 7.5X PA28, 4 hours, triplicate, Fig. 3B
How it was run: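 Purified human iCP, activated with PA28, incubated with 25 μM test substrate for 4 hours. Each substrate is a modified recognition sequence joined to a constant dialanine cargo, with expected cleavage at the amide bond between them. Products analysed by LC-MS as percent degraded. Triplicate, mean ± standard deviation. Singly modified substrates compared with the unmodified-sequence dialanine control by t-test.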

iCP over sCP = assay: Selectivity index, mean iCP percent degraded over sCP percent degraded; type: biochemical

Compound | Hydrolysis by iCP-PA28-activated complex compared with control ATMWAA [1] | Isoform selectivity for the iCP (iCP over sCP; Fig. 3C conditions) | Increase of substrate selectivity for the iCP compared with the ATMW scaffold (iCP over sCP; ratio of selectivity indices, analogue vs ATMWAA)
CSCC[C@H](NC(=O)[C@@H](NC(=O)[C@H](C)N)[C@@H](C)O)C(=O)N[C@@H](Cc1ccc2ccccc2c1)C(=O)N[C@@H](C)C(=O)N[C@@H](C)C(N)=O [ATM(2-Nal)] (H-ATM[2Nal]AA-NH2) | hydrolyzed well by the iCP | not isoform selective | 
morph-Ala-Orn-(Met?O2)-Trp(7,Me) [mAO(Met=O2) W(7,Me)] |  |  | about 3 fold

— PMC12235443 (RSC Chemical Biology, 2025)
